One molecule from ChEMBL document CHEMBL5030540 (J Med Chem, 2021) can be followed below.

Activity calls are given as the source filed them.

Data set [1] can be described thus: Toxicity in C57BL/6 mouse model assessed as conditioned place preference at 10 mg/kg, IP. To be noted: in vivo. Type of data set: organism-based. In a few lines:
(§1)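 Counterbalanced two-compartment place conditioning in C57BL/6J mice. […] Time on drug-paired side over a 20 min test compared with preconditioning by Welch-corrected t test.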

Data set [2] has as its system Mus musculus. The data set is described as follows: Antinociceptive activity in sc dosed C57BL/6 MOR knock out mouse model assessed as increase in tail withdrawal latency measured at 20 mins by radiant heat withdrawal assay. Type of data set: functional, organism-based.
Data set [3] has as its system Mus musculus. Put plainly: Antinociceptive activity in sc dosed C57BL/6 mouse model assessed as increase in tail withdrawal latency measured at 20 mins by […] withdrawal assay. Type of data set: functional. To be noted: C57BL/6, sc. An outline of the steps: (§2)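 C57BL/6J mice given compound sc or po. 55 °C warm-water tail withdrawal with baseline latency taken first, then measured every 10 min, 15 s cutoff. % antinociception = 100 × (test − baseline)/(15 − baseline). sc doses 1, 3, 10 mg/kg (n = 8). po dose 10 mg/kg (n = 13). ED50 with 95% CI.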

For data set [4], the target named is T1, Mu-type opioid receptor (Homo sapiens, UniProt P35372). Put plainly: Agonist activity at human MOR expressed in CHO-K1 cells co-expressing beta-arrestin2 assessed as beta-arrestin2 EFC recruitment measured after 90 mins by PathHunter assay relative to control. Type of data set: functional, cell-based. In a few lines:
(§3)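 CHO-K1 cells stably expressing human μOR grown to confluency and seeded overnight at 37 °C, 5% CO2. 5× dilution series of compound in Opti-MEM added for 90 min at 37 °C. Detection reagent then added for 60 min at room temperature in the dark, and chemiluminescence read.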

A short description of data set [5]: Toxicity in C57BL/6 mouse model assessed as conditioned place aversion at 15 mg/kg, sc. Format: organism-based. To be noted: in vivo. In a few lines:
as §1

The target in data set [6] is GABA-A receptor; anion channel (Rattus norvegicus) (UniProt O09028+P15431+P18506+P18508+P19969+P20236+P23574+P23576+P28471+P28473+P30191+P62813+P63079+P63138+Q91ZM7+Q9ES14). The data set is described as follows: Partial agonist activity at GABAA receptor in rat brain slice assessed as induction of receptor-mediated inhibitory postsynaptic current at 10 uM by Whole cell electrophysiology. The following applies: filed as partial agonist. Format: tissue-based. An outline of the steps:
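Horizontal VTA slices (200 μm) from male Sprague–Dawley rats. Whole-cell voltage clamp at −70 mV, 33 °C, KCl internal. GABAA IPSCs isolated with 10 μM DNQX and evoked by paired pulses every 10 s. Drug (10 μM) bath applied. Mean IPSC amplitude at minutes 4–7 of drug compared with the 4 min baseline.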

The target of data set [7] is Mu-type opioid receptor (Mus musculus) (UniProt P42866). Put plainly: Partial agonist activity at mouse MOR expressed in HEK293T cells assessed as Nb33 recruitment by BRET assay relative to control. Format: functional, cell-based. In a few lines:
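HEK293T cells transfected with murine MOR-NanoLuc (1 μg) and Nb33-Venus (4 μg) using PEI and used 48 h later. Cells in PBS given coelenterazine H (5 μM), ligand added at 5 min, BRET read 10 min later. Three-parameter fit; ≥3 independent trials in triplicate.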
(In general: In BRET a luciferase serves as donor, and the signal depends on an acceptor being close.)

The target in data set [8] is T1, Mu-type opioid receptor. Put plainly: Agonist activity at human MOR receptor expressed in HTLA cells co-expressing TEV-fused-beta-arrestin2 assessed as induction of beta-arrestin2 recruitment by Tango assay. Format: functional, cell-based. In a few lines: (§4)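 HTLA cells expressing TEV-fused β-arrestin2 transiently transfected with a human MOR Tango construct. β-arrestin2 recruitment measured. […] Mean pEC50 ± SEM and Emax% ± SEM from triplicate runs.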

Data set [9] can be described thus: Toxicity in C57BL/6 mouse model assessed as charcoal distance travel at 15 mg/kg, sc measured after 3 hrs by gastrointestinal transit assay (reference value: 29.5 +/- 1 cm). Format: organism-based. The following applies: in vivo.
Data set [10] deals with T1, Mu-type opioid receptor. Put plainly: Agonist activity at human MOR expressed in CHO-K1 cells co-expressing beta-arrestin2 assessed as beta-arrestin2 EFC recruitment measured after 90 mins by PathHunter assay. Type of data set: functional, cell-based. In a few lines:
as §3

Data set [11] has as its target T1, Mu-type opioid receptor. The data set is described as follows: Agonist activity at human MOR receptor expressed in HTLA cells co-expressing TEV-fused-beta-arrestin2 assessed as induction of beta-arrestin2 recruitment by Tango assay relative to DAMGO. Type of data set: functional, cell-based. To be noted: HTLA230, filed as partial agonist. An outline of the steps: as §4
(Arrestin recruitment assays detect the binding of arrestin to an activated receptor.)

Data set [12] deals with Mus musculus. Put plainly: Antinociceptive activity in C57BL/6 mouse model assessed as measuring increase in tail withdrawal latency at 10 mg/kg, sc at 55 degC measured at 20 mins peak time point by […] withdrawal assay. Type of data set: functional. In a few lines: as §2
The target in data set [13] is T1, Mu-type opioid receptor. Put plainly: Partial agonist activity at human MOR expressed in HEK293T cells co-expressing Galpha-RLuc8:Gbeta:Ggamma-GFP2 assessed as Galpha-i/o activation measured after TRUPATH assay. Type of data set: functional, cell-based. To be noted: filed as partial agonist.
Data set [14] addresses Voltage-dependent L-type calcium channel subunit alpha-1C (Rattus norvegicus, UniProt P22002). Put plainly: Displacement of [3H]Diltiazem from Cav1.2 in rat brain at 10 uM incubated for 120 mins by radiometric scintillation counting analysis. Format: tissue-based. The following applies: 2 h.
A short description of data set [15]: Toxicity in C57BL/6 mouse model assessed as hyperlocomotion at 15 times of ED50 for antinociceptive effect. The following applies: in vivo. In a few lines:
(§5)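 Mice habituated 60 min in sealed CLAMS cages, dosed sc, and confined 5 min later. Respiration rate measured by pressure transducer and ambulation by infrared beam breaks, every 20 min. […] Expressed as % vehicle. Two-way ANOVA with Dunnett's test.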

Data set [16] addresses T1, Mu-type opioid receptor. Put plainly: Agonist activity at human MOR expressed in HEK-293T cells assessed as inhibition of forskolin-stimulated cAMP accumulation incubated for 30 mins by Glo-sensor cAMP assay relative to DAMGO. The following applies: HEK293T, filed as partial agonist. Type of data set: functional, cell-based. An outline of the steps:
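HEK293T cells transiently co-transfected with human MOR and a luciferase-based cAMP biosensor. Gαi-mediated cAMP inhibition read by luminescence. […] EC50 given as pEC50 ± SEM, triplicate runs.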
A general note: cAMP levels reflect the balance of adenylyl cyclase and phosphodiesterase activity.

Data set [17] can be described thus: Toxicity in C57BL/6 mouse model assessed as conditioned place preference at 15 mg/kg, sc. To be noted: in vivo. Format: organism-based. An outline of the steps: as §1
Data set [18] concerns the target T1, Mu-type opioid receptor. The data set is described as follows: Agonist activity at human MOR expressed in HEK293T cells assessed as inhibition of forskolin-stimulated cAMP accumulation incubated for 30 mins by Glo-sensor cAMP assay. Format: functional, cell-based. An outline of the steps: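 HEK293T cells transiently co-transfected with human MOR and a luciferase-based cAMP biosensor. Gαi-mediated cAMP inhibition read by luminescence. EC50 given as pEC50 ± SEM, triplicate runs.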

Data set [19] concerns Mus musculus. The data set is described as follows: Antinociceptive activity in C57BL/6 mouse model assessed as measuring increase in tail withdrawal latency at 10 mg/kg, po at 55 degC measured at 30 mins peak time point by […] withdrawal assay. Format: functional. To be noted: 0.5 h. In a few lines:
as §2

Data set [20] in a line: Toxicity in C57BL/6 mouse model assessed as respiratory depression at 15 times of ED50 for antinociceptive effect. To be noted: in vivo. In a few lines:
as §5

The target in data set [21] is T1, Mu-type opioid receptor. The data set is described as follows: Displacement of [3H]-DAMGO from mu opioid receptor (unknown origin) expressed in CHO cells at 10 uM. Format: cell-based.
The target in data set [22] is T1, Mu-type opioid receptor. The data set is described as follows: Partial agonist activity at human MOR expressed in HEK293T cells co-expressing Galpha-RLuc8:Gbeta:Ggamma-GFP2 assessed as maximal Gi-1 activation measured after 15 mins by BRET assay relative to control. Format: functional, cell-based. To be noted: filed as partial agonist.

T1 sequence (P35372 whole entry): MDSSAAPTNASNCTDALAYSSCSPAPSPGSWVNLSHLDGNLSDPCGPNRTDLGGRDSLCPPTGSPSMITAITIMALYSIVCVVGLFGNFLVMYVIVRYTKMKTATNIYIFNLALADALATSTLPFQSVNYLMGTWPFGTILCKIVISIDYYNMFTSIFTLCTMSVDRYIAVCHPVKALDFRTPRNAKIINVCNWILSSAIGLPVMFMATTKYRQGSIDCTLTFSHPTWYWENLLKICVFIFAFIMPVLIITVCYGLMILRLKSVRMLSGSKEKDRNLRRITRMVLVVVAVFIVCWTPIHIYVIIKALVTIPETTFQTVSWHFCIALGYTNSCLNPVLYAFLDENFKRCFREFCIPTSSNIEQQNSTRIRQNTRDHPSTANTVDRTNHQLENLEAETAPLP
Sequence of Mu-type opioid receptor (Mus musculus) (P42866 whole entry): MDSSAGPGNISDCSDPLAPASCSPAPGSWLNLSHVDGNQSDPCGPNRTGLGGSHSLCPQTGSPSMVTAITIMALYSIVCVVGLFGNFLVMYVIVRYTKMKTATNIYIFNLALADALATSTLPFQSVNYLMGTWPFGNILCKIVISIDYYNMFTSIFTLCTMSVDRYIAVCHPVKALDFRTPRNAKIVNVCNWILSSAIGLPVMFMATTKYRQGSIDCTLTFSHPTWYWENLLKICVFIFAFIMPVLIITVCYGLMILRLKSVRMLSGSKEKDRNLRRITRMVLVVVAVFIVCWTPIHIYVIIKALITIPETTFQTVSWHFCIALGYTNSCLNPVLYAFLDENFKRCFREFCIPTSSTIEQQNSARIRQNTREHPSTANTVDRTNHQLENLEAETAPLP
Sequence of Voltage-dependent L-type calcium channel subunit alpha-1C (P22002 whole entry): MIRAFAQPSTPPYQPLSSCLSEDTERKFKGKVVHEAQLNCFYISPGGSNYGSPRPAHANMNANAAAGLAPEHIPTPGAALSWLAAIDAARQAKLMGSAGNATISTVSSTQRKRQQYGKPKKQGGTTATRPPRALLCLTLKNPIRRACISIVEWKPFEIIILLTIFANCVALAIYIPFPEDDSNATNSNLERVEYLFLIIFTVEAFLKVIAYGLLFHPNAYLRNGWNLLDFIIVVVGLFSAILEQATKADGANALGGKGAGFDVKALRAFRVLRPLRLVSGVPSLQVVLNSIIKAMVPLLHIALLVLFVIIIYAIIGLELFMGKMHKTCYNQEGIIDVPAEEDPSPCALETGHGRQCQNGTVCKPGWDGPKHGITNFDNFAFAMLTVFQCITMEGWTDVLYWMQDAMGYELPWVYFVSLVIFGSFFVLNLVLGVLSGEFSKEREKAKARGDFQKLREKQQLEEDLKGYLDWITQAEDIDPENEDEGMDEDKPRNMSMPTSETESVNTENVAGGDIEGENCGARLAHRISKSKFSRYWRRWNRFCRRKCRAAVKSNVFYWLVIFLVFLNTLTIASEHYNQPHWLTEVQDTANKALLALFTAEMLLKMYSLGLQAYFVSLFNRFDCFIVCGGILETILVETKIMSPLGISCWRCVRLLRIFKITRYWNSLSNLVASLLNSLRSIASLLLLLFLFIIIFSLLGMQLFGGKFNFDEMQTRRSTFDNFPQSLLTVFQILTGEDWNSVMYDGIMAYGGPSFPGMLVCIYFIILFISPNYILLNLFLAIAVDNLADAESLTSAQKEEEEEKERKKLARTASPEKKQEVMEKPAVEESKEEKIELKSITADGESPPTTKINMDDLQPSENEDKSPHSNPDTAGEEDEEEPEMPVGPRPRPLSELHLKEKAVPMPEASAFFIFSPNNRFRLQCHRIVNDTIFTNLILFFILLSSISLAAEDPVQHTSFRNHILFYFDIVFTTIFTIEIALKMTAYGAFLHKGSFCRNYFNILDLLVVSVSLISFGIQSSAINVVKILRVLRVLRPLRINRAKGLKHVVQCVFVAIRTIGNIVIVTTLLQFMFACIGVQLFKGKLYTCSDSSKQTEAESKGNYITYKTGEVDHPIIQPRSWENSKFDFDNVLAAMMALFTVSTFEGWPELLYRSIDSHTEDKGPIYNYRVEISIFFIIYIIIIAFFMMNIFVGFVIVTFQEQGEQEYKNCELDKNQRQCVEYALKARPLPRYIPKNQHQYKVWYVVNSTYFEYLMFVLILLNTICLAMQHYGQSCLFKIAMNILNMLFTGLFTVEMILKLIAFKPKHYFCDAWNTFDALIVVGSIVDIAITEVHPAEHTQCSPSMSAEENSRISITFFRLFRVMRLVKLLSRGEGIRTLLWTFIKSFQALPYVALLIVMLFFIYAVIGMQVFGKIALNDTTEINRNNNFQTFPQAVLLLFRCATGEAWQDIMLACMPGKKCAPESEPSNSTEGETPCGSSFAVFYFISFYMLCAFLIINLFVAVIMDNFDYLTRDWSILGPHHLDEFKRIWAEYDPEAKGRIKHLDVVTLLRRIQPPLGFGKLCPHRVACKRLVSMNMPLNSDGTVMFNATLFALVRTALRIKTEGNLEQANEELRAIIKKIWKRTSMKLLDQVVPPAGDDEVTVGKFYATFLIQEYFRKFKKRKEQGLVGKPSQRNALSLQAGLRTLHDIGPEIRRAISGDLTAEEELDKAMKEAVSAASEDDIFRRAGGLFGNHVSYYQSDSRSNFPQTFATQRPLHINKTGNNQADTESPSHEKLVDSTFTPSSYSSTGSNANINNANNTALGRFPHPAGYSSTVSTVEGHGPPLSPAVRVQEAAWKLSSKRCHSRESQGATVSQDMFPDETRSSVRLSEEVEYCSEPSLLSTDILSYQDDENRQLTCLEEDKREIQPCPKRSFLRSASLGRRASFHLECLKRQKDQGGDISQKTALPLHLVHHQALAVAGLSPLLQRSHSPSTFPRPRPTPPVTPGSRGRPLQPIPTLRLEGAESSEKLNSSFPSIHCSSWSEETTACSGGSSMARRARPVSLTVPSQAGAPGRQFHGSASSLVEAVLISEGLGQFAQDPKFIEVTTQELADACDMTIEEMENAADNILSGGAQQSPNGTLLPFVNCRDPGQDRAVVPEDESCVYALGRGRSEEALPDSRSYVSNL

Regarding `CC[C@@H]1CN2CC[C@@]3(O)C(=Nc4cccc(-c5ccoc5)c43)[C@@H]2C[C@@H]1/C(=C\OC)C(=O)OC`, the Activity entry was “Toxic” in [1]; “Non-Toxic” in [5]; 30.8 cm in data set [9]; “Active” in [14]; “Non-Toxic” in data set [15]; “Non-Toxic” in data set [17]. Also, the Activity result in data set [20] is given as “Non-Toxic”. Further, the result (in the data set on Mus musculus [2]; in data set [6]; at Mu-type opioid receptor [13]) was Active. Besides, in the data set with Mus musculus [3], the ED50 (in general, the dose at which the effect has come halfway, by size or by number of responders) came to 3.05 mg/kg. In addition, the Emax (as a rule, the greatest response seen or fitted, relative to the assay's reference) is < 20% on Mu-type opioid receptor [4]; 20% in data set [7]; 31% at Mu-type opioid receptor [10]; 45% at Mu-type opioid receptor [11]; 106% at Mu-type opioid receptor [16]; 60% on Mu-type opioid receptor [22]. For the same molecule, the EC50 (as a rule, the concentration at which the effect is half-maximal) is 11000 nM at Mu-type opioid receptor [8] and 7.25 nM on Mu-type opioid receptor [18]. Also, the MPE came out at 100% in the data set on Mus musculus [12] and 87% with Mus musculus [19]. Moreover, the affinity on Mu-type opioid receptor [21] corresponds to a Ki of 6 nM.
